The inhibition is the relative decrease from the control value, in per cent. What is called IC50 is the concentration that gives 50% inhibition.

The source made the active and inactive calls. No cut-off for these calls is given here.

The target in assay [1] is T1, DNA (cytosine-5)-methyltransferase 3A (Homo sapiens, UniProt Q9Y6K1). Put plainly: Inhibition of N-terminal His6-tagged DNMT3A (623 to 908 residues) (unknown origin) expressed in Escherichia coli BL21 (DE3) coexpressing DNMT3L (160 to 386 C-terminal residues) (unknown origin) assessed as reduction in oligonucleosome methylation at 100 uM preincubated for 15 mins followed by addition of [3H]-SAM measured after 4 hrs by liquid scintillation counting method. An outline of the steps: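 DNMT3A/3L complex activity measured by radioactive methylation assay. Single-point screen at 100µM per compound, with sinefungin (a SAM competitor) run as the reference inhibitor.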
T1 sequence (Q9Y6K1 whole entry, looked up, the tested form may be a part): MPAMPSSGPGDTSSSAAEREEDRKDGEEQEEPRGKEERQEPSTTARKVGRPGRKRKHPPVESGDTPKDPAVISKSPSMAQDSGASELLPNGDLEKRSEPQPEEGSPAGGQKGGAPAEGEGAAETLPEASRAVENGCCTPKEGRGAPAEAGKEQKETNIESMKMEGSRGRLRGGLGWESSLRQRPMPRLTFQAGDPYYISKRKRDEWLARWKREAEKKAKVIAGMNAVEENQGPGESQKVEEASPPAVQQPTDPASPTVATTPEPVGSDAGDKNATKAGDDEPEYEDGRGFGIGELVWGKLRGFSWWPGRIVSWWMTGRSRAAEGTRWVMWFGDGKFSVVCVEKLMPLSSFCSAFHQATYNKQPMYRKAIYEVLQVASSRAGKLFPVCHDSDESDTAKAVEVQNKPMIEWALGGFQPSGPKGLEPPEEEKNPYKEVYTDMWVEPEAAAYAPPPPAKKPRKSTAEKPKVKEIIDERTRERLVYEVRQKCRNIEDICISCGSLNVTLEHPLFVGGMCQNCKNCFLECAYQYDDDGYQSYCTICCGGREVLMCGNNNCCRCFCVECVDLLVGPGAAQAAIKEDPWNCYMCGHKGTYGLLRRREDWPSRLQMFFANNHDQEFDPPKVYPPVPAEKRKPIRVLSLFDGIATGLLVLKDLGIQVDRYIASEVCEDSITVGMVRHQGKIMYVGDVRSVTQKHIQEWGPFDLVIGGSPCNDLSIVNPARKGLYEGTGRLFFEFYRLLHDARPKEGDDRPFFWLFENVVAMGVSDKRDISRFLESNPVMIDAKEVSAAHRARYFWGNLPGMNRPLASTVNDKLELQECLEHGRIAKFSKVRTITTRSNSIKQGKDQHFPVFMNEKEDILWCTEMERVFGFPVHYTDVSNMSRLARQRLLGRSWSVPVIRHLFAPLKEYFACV

The next assay has as its system KG-1. Kind of assay: Growth inhibition of human KG1 cells at 12.5 to 200 uM measured after 72 hrs by AlamarBlue assay. The assay is classed as functional, cell-based. An outline of the steps:
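KG-1 AML cells were treated at 12.5, 25, 50, 100 and 200µM, with viability read after 72 hours of exposure.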
On the technique in general: Alamar Blue is a resazurin reagent that responds to reducing activity.

A further assay concerns HeLa. Put plainly: Growth inhibition of human HeLa cells at 12.5 to 200 uM measured after 4 days by AlamarBlue assay. The assay is classed as functional, cell-based.
The subject of a further assay is Kasumi 1. Kind of assay: Growth inhibition of human Kasumi-1 cells at 12.5 to 200 uM measured after 48 hrs by AlamarBlue assay. The class given is functional, cell-based. An outline of the steps:
(§1)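 AML cells were exposed to 12.5, 25, 50, 100 and 200µM for 48 hours before viability read-out: Kasumi-1, MV4-11 and THP-1.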

A further assay deals with THP-1. Kind of assay: Growth inhibition of human THP1 cells at 12.5 to 200 uM measured after 48 hrs by AlamarBlue assay. The class given is functional, cell-based. The method, boiled down: as §1
The next assay relates to MV4-11. Put plainly: Growth inhibition of human MV4-11 cells at 12.5 to 200 uM measured after 48 hrs by AlamarBlue assay. The class given is functional, cell-based. The method, boiled down: as §1
The target in assay [2] is T1, DNA (cytosine-5)-methyltransferase 3A. Put plainly: Inhibition of N-terminal His6-tagged DNMT3A (623 to 908 residues) (unknown origin) expressed in Escherichia coli BL21 (DE3) coexpressing DNMT3L (160 to 386 C-terminal residues) (unknown origin) assessed as reduction in oligonucleosome methylation preincubated for 15 mins followed by addition of [3H]-SAM measured after 4 hrs by liquid scintillation counting method. The method, boiled down:
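IC50 determined from a dose-response in the same radioactive methylation assay on DNMT3A/3L. Sinefungin served as the SAM-competitive reference inhibitor.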

For the compound `CC(C)(C)N1C(=O)c2ccc(C(=O)Nc3ccc(C(=O)O)cc3)cc2C1=O`, in assay [1], the inhibition came out at 11%. In the case of `CCOc1ccccc1N1C(=O)c2ccc(C(=O)Nc3ccc(Br)cc3C(=O)O)cc2C1=O`, the inhibition in assay [1] was found to be 56%. As for `COc1ccccc1NC(=O)c1ccc2c(c1)C(=O)N(Cc1ccco1)C2=O`, the inhibition in assay [1] turned out to be 3%. With `CC(c1ccccc1)N1C(=O)c2ccc(C(=O)Nc3ccc(Br)cc3C(=O)O)cc2C1=O` (configuration not stated), the “growth inhibition (GI)” value in the assay on KG-1, in the assay on HeLa, with Kasumi 1, in the assay on THP-1 and in the assay on MV4-11 was “Active” each time. The inhibition result in assay [1] was “Active”. Also, the IC50 in assay [2] amounted to 46.5 µM. In the case of `O=C(Nc1ccccc1Cl)c1ccc2c(c1)C(=O)N(Cc1ccco1)C2=O`, the inhibition in assay [1] was 13%. On the same count and under the same terms, as for `CCOc1ccc(NC(=O)c2ccc3c(c2)C(=O)N(c2ccccc2)C3=O)cc1`, the figure is 19%; as for `Cc1cc(O)ccc1NC(=O)c1ccc2c(c1)C(=O)N(Cc1cccnc1)C2=O`, 11%; as for `COc1ccccc1N1C(=O)c2ccc(C(=O)Nc3ccccc3O)cc2C1=O`, 1%.

As for `Cc1cc(Br)ccc1NC(=O)c1ccc2c(c1)C(=O)N(CC(C)C)C2=O`, the inhibition in assay [1] was found to be 8%. On the same count and under the same terms, as for `COCCN1C(=O)c2ccc(C(=O)Nc3ccc(Br)cc3C(=O)O)cc2C1=O`, the figure is -8%. For the compound `O=C(O)c1ccc(NC(=O)c2ccc3c(c2)C(=O)N(Cc2ccco2)C3=O)cc1`, the inhibition in assay [1] was found to be 92%. In addition, the IC50 in assay [2] turned out to be 64 µM. On to `O=C(Nc1ccc(Br)cc1C(=O)O)c1ccc2c(c1)C(=O)N(c1cc(Cl)ccc1C(=O)O)C2=O`, for which the “growth inhibition (GI)” value in the assay with KG-1, in the assay with HeLa, in the assay on Kasumi 1, with THP-1 and with MV4-11 was “Active” in each case. The inhibition in assay [1] is 67%. The IC50 in assay [2] came out at 41 µM. `Cc1ccc(O)c(NC(=O)c2ccc3c(c2)C(=O)N(Cc2cccnc2)C3=O)c1`: the inhibition in assay [1] was determined as 6%. Still for that read-out and setting: as for `COc1ccc(N2C(=O)c3ccc(C(=O)Nc4ccccc4OC)cc3C2=O)cc1`, the figure is 4%.
